Data on six molecules can be found in paper PMC13201524 (Journal of structural biology, 2025).

Entries after “also recorded” stand apart in the source; their conditions may differ. Like-named read-outs stand apart in the source and are kept apart here.

One data set deals with T1, mScn (Mus musculus, UniProt P11672).
T1 sequence (P11672 with tags, fused parts or gaps): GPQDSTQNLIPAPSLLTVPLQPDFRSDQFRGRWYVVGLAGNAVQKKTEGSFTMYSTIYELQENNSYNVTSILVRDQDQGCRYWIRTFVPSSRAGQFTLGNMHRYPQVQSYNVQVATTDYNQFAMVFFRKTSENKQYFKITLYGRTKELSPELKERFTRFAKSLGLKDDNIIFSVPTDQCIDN
Nature of the data set: 1H-15N Trosy HSQC NMR screening and titration on mScn. The class given is binding. To be noted: FDA-approved drugs library and Vanderbilt discovery library; peak shifts of mScn. Summed up:
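15N-labelled mScn was expressed in E. coli BL21(DE3) as a 6His-GB1 fusion, and the GB1 tag was cleaved with HRV3C. Screening used pools of 12 compounds (1 μl each of 10 mM DMSO stock) with 20 μM mScn in 100 mM sodium phosphate pH 6.0, 5 vol% D2O and 2 vol% DMSO. Hits were re-tested singly, then titrated with 50 μM mScn (5 vol% DMSO) at protein:ligand ratios from 1:0 to 1:10.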

For data set [1] the following is noted: ref Gleiter and Mörike, 2002; Buter et al., 1999; cited from earlier work.
The conditions of data set [2]: ref Gleiter and Mörike, 2002; Buter et al., 1999; cited from earlier work. This is another data set of the same source.
The target of the next data set is hScn. To be noted: read-out: binding affinity; ref Goetz et al., 2002; Hohlbaum et al., 2018; cited from earlier work.
Data set [3] can be described thus: Isothermal titration calorimetry. The class given is binding. A digest of the protocol: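 Monomeric hScn C87S (and mutants) was expressed in E. coli on M9 medium and purified by Ni-NTA and size exclusion. The protein sat in the cell and the test compound in the syringe, both in matched 100 mM sodium phosphate pH 6.0 with 2% DMSO. Runs were at 25°C and 750 rpm: a 0.4 μL first injection, then at least 19 injections of 2 μL spaced 150 s. A ligand-into-buffer reference titration was run.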

Turning to `CCOc1nc2cccc(C(=O)O)c2n1Cc1ccc(-c2ccccc2-c2nc(=O)o[nH]2)cc1` [azilsartan], the “NMR screening / titration result in words” value at mScn is recorded as “identified hits”.
On to `CCOc1nc2cccc(C(=O)O)c2n1Cc1ccc(-c2ccccc2-c2nnn[nH]2)cc1` [candesartan], for which the plasma protein binding entry in data set [1] was “exceeding 99%”. Moreover, the “NMR screening / titration result in words” value at mScn is recorded as “tightest binding; also recorded: medium to low affinity”. Also, the maximal plasma concentration entry in data set [2] is “around 0.227 μM”.
With `CCCCC(=O)N(Cc1ccc(-c2ccccc2-c2nnn[nH]2)cc1)[C@H](C(=O)O)C(C)C` [valsartan], the “NMR screening / titration result in words” value at mScn is “identified hits”.
In the case of `O=C(N[C@H]1COC(=O)[C@@H](NC(=O)c2cccc(O)c2O)COC(=O)[C@@H](NC(=O)c2cccc(O)c2O)COC1=O)c1cccc(O)c1O` [enterobactin], the Kd on hScn was 0.41 ± 0.11 nM.

B1: Y138A: hScn_C87S point mutant, best performing loss of binding mutant (protein, UniProt P80188 21-198, looked up, variant C87S Y138A)
Neutrophil …: QDSTSDLIPAPPLSKVPLQQNFQDNQFQGKWYVVGLAGNAILREDKDPQKMYATIYELKEDKSYNVTSVLFRKKKCDYWIRTFVPGSQPGEFTLGNIKSYPGLTSYLVRVVSTNYNQHAMVFFKKVSQNREYFKITLAGRTKELTSELKENFIRFSKSLGLPENHIVFPVPIDQCIDG
On to B1, for which, in data set [3] (ITC, candesartan), the “increase of KD (decrease in binding affinity) compared to wild type” value is reported as “fivefold”.

B2: T54R: hScn_C87S point mutant, best performing gain of binding mutant (protein, UniProt P80188 21-198, looked up, variant C87S T54R)
Neutrophil …: QDSTSDLIPAPPLSKVPLQQNFQDNQFQGKWYVVGLAGNAILREDKDPQKMYARIYELKEDKSYNVTSVLFRKKKCDYWIRTFVPGSQPGEFTLGNIKSYPGLTSYLVRVVSTNYNQHAMVFFKKVSQNREYFKITLYGRTKELTSELKENFIRFSKSLGLPENHIVFPVPIDQCIDG
On to B2, for which the Kd in data set [3] (read-out: ITC KD1, first binding event, value in nM) worked out at 115 nM; in data set [3] (read-out: ITC- KD2, second binding event), 3500 nM.
